# In ChEMBL document CHEMBL1121519, “Basic antiinflammatory compounds. N,N',N''-Trisubstituted guanidines” (J Med Chem, 1980):
# Legend:
# Rattus norvegicus [1] = experiment: Percent inhibition of carrageenan paw edema in rat, administered orally at a dose of one tenth of oral lethal dose in mice; format: functional
# Procedure, shortened: (§1)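 1 h later, 0.1 mL of 1% carrageenan was injected into the right hind-paw plantar tissue. Paw swelling was measured by mercury-displacement plethysmometry 3 h after carrageenan, compared with controls.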
# Rattus norvegicus [2] = experiment: Total score is the sum of scores obtained in the adjuvant arthritis, acute toxicity, carrageenan edema, and prostaglandin synthetase assay; format: functional
# [3] = Lethal dose in mice determined by Litchfield and Wilcoxon methods after peroral administration.; format: toxicity, organism-based; conditions: mouse, in vivo, po
# Procedure, shortened: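 Median lethal dose found after oral dosing of mice, four mice per dose level, and calculated by the Litchfield–Wilcoxon method.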
# [4] = target: Cyclooxygenase (Bos taurus) (UniProt O62664+O62698); experiment: Inhibition of prostaglandin synthetase in bovine seminal vesicle microsomes using Beckman liquid scintillation counter at 10 e-5 M; conditions: Microsome
# Rattus norvegicus [5] = experiment: Tested for percent enhancement of carrageenan paw edema in rat, administered orally at a dose of one tenth of oral lethal dose in mice; format: functional; procedure, shortened: as §1
# [6] = Toxic score (3) was measured as lethal dose in orally administered mice; format: toxicity, organism-based; conditions: mouse, in vivo, po
# Procedure, shortened: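 Score derived from mouse oral LD50 (Litchfield–Wilcoxon, four mice per dose), in mg/kg: >1000 = 3; 500-1000 = 2; <500 = 1.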
# Rattus norvegicus [7] = organism: Rattus norvegicus; experiment: Tested for inhibition in the rat paw not injected with […].; format: functional; design: concentration or dose not given beside the values
# Procedure, shortened: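 Adjuvant-induced arthritis, female Lewis rats, six per group: M. butyricum in mineral oil (3 mg/mL, 0.1 mL) injected into right hind paw plantar tissue. Daily oral dosing from adjuvant day to day 28, 10 or 5 (mg/kg)/day according to mouse oral LD50 (≥1000 or <1000 mg/kg). Injected and noninjected paw swelling read by mercury-displacement plethysmometry on day 28.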
# Rattus norvegicus [8] = organism: Rattus norvegicus; experiment: Tested for inhibition in the rat paw injected with carrageenan.; format: functional; design: concentration or dose not given beside the values
Compound,Inhibition (Rattus norvegicus [1]),Total score (Rattus norvegicus [2]),LD50 [3],inhibition [4],Enhancement (Rattus norvegicus [5]),LD50 [6],Inhibition (Rattus norvegicus [7]),Inhibition (Rattus norvegicus [8])
Cc1cc(N/C(=N/C2(C)CCCC2)Nc2nccs2)c2ccccc2n1,46%,7,600 mg/kg,100%,–,–,–,–
Cc1cc(N/C(=N/C2CCCCC2)Nc2nc3ccccc3[nH]2)c2ccccc2n1,–,–,> 1000 mg/kg,7.2%,13%,–,–,–
CC(C)(C)/N=C(\Nc1ccc2ccccc2c1)Nc1nccs1,–,–,> 1000 mg/kg,1.7%,17%,–,–,–
CCOC(=O)c1csc(/N=C(\Nc2cc(C)nc3ccccc23)NC(C)(C)C)n1,–,–,> 1000 mg/kg,71.8%,36%,–,–,–
Cc1cc(N/C(=N/C(C)(C)C)Nn2cnnc2)c2ccccc2n1,–,–,> 1000 mg/kg,–,9%,–,–,–
CC(C)(C)/N=C(/Nc1nccs1)Nc1cccc2ccccc12,–,–,> 1000 mg/kg,6.9%,19%,–,–,–
CCOC(=O)c1cnc(/N=C(\Nc2cc(C)nc3ccccc23)NC2CCCCC2)s1,–,–,> 1000 mg/kg,15.6%,16%,–,–,–
Cc1cc(N/C(=N/C2CCCCC2)Nc2ncc(C(=O)O)s2)c2ccccc2n1,30%,–,> 1000 mg/kg,8.4%,–,–,–,–
Cc1cc(N/C(=N/C2CCCCC2)Nc2nc(C(=O)O)cs2)c2ccccc2n1,9%,–,> 1000 mg/kg,2.9%,–,–,–,–
Cc1cc(N/C(=N/C2CCCCC2)Nc2nnc(C)s2)c2ccccc2n1,56%,–,> 1000 mg/kg,36.2%,–,–,–,–
Cc1cc(N/C(=N/C(C)(C)C)Nc2nnc(S)s2)c2ccccc2n1,16%,–,> 1000 mg/kg,6%,–,–,–,–
CC(C)(C)/N=C(\Nc1nccs1)Nc1cc(-c2ccccc2)nc2ccccc12,40%,–,> 1000 mg/kg,< 10%,–,–,–,–
CC(C)(C)/N=C(\Nc1nccs1)Nc1ccnc2cc(Cl)ccc12,61%,7,> 1000 mg/kg,5.5%,–,> 1000 mg/kg,8%,26%
Cc1cc(N/C(=N/C2CCCCC2)Nc2c(C)noc2C)c2ccccc2n1,17%,–,> 1000 mg/kg,19.3%,–,–,–,–
Cc1cc(N/C(=N/c2ccccc2C)Nc2nccs2)c2ccccc2n1,53%,–,> 1000 mg/kg,14.8%,–,–,–,–
CC(C)(C)/N=C(\Nc1ccccc1)Nc1nccs1,24%,–,> 1000 mg/kg,6.4%,–,–,–,–
CC(C)c1cc(N/C(=N/C(C)(C)C)Nc2nccs2)c2ccccc2n1,31%,–,> 1000 mg/kg,12.4%,–,–,–,–
Clc1ccc2c(N/C(=N/C3CCCCC3)Nc3nccs3)ccnc2c1,56%,–,> 1000 mg/kg,21.6%,–,–,–,–
Cc1nc2ccccc2c(N/C(=N/C2CCCCC2)Nc2nccs2)c1Cl,19%,–,> 1000 mg/kg,8.1%,–,–,–,–
CC(C)(C)N=C(Nc1nccs1)Nc1nccs1,49%,–,> 1000 mg/kg,13.1%,–,–,–,–
Cc1cc(N/C(=N\C(C)CCCC(C)C)Nc2nccs2)c2ccccc2n1 (stereo not given),25%,–,> 1000 mg/kg,1.7%,–,–,–,–
Cc1cc(N/C(=N/C(C)(C)C)Nc2nc3ccccc3s2)c2ccccc2n1,18%,–,> 1000 mg/kg,51.8%,–,–,–,–
Cc1cc(N/C(=N\C2CCCC2)Nc2nccs2)c2ccccc2n1,52%,–,600 mg/kg,58.7%,–,–,–,–
CCCCCCCCCCCCCCCCCC/N=C(\Nc1nccs1)Nc1cc(C)nc2ccccc12.Cl,5%,–,> 1000 mg/kg,7%,–,–,–,–
CC(C)(C)/N=C(\Nc1cnc2ccccc2c1)Nc1nccs1,36%,–,> 1000 mg/kg,-1%,–,–,–,–
c1ccc(-c2cc(N/C(=N/C3CCCCC3)Nc3nccs3)c3ccccc3n2)cc1,5%,–,> 1000 mg/kg,14%,–,–,–,–
Cc1cc(N/C(=N/C2CCC(C)CC2)Nc2nccs2)c2ccccc2n1 (stereo not given),39%,–,> 1000 mg/kg,12.6%,–,–,–,–
